Assay results taken from ChEMBL document CHEMBL3286372, “Design, synthesis and structure-activity relationship of novel semi-synthetic flavonoids as antiproliferative agents” (2014).

Legend:
[1] = Growth inhibition of human RXF393 cells after 48 hrs by coulter counting analysis; type: functional; settings: RXF 393, 48 h
Procedure, shortened: (§1)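 Five-dose NCI-60 follow-up, 0.01–100 µM, made from DMSO stock in buffered saline (final DMSO <1%), in duplicate wells. Cells in RPMI 1640 with 10% FBS at 6×10^4 cells/ml, 37 °C, 5% CO2, 48 h. Cells diluted tenfold in saline, Coulter-counted and corrected for dilution. GI50, TGI and LC50 taken from log concentration–percent growth curves.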

[2] = biological target: Cyclin-dependent kinase 4/cyclin D1 (Homo sapiens) (UniProt P11802+P24385); assay: Inhibition of CDK4/Cyclin D1 (unknown origin) at 20 uM after 30 mins by scintillation counting analysis relative to control; type: protein-complex assay
Procedure, shortened: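 Recombinant kinases, cloned, expressed and purified in-house. Radiometric ³³P-ATP assay with kinase at ~10-50 nM final and 1-5 µg peptide or protein substrate. Compound at 20 µM final, in duplicate. Reaction started by adding ATP, run 30 min at ambient temperature, then spotted on P81 phosphocellulose. Plates washed in 1% phosphoric acid and counted by scintillation. No-substrate blank subtracted. Result is mean % activity change versus DMSO control.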

[3] = tested on: CCRF-CEM; assay: Growth inhibition of human CCRF-CEM cells at 10 uM after 48 hrs by sulforhodamine B assay relative to control; type: functional; settings: read-out: GI
Procedure, shortened: (§2)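 NCI-60 primary screen at a single dose of 10 µM with 48 h continuous exposure. Growth or viability read by sulforhodamine B protein staining and expressed as percent growth inhibition versus untreated cells.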

[4] = tested on: SNB-75; assay: Growth inhibition of human SNB75 cells after 48 hrs by coulter counting analysis; type: functional; settings: SNB-75, 48 h; procedure, shortened: as §1
[5] = tested on: SK-OV-3; assay: Growth inhibition of human SKOV3 cells after 48 hrs by coulter counting analysis; type: functional; settings: SK-OV-3, 48 h; procedure, shortened: as §1
[6] = tested on: MDA-MB-231; assay: Growth inhibition of human MDA-MB-231 cells after 48 hrs by coulter counting analysis; type: functional; settings: MDA-MB-231, 48 h
Procedure, shortened: (§3)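 NCI five-dose screen at 0.01-100 µM, diluted from DMSO stocks in buffered saline (final DMSO <1%). Cells at 6×10^4 cells/ml in RPMI 1640 with 10% FBS, in duplicate wells, at 37 °C under 5% CO2 for 48 h. Cells diluted tenfold in saline and Coulter-counted. GI50, TGI and LC50 taken from log concentration-growth inhibition curves.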

[7] = tested on: CCRF-CEM; assay: Growth inhibition of human CCRF-CEM cells after 48 hrs by coulter counting analysis; type: functional; procedure, shortened: as §3
[8] = tested on: MCF7; assay: Growth inhibition of human MCF7 cells after 48 hrs by coulter counting analysis; type: functional; settings: MCF7, 48 h; procedure, shortened: as §3
[9] = tested on: KM12; assay: Growth inhibition of human KM12 cells after 48 hrs by coulter counting analysis; type: functional; settings: KM12, 48 h; procedure, shortened: as §3
[10] = tested on: DU-145; assay: Growth inhibition of human DU145 cells after 48 hrs by coulter counting analysis; type: functional; settings: DU-145, 48 h; procedure, shortened: as §3
[11] = tested on: A549; assay: Growth inhibition of human A549/ATCC cells after 48 hrs by coulter counting analysis; type: functional; settings: A549, 48 h; procedure, shortened: as §3
[12] = Growth inhibition of human MOLT4 cells after 48 hrs by coulter counting analysis; type: functional; settings: MOLT-4, 48 h; procedure, shortened: as §1
[13] = tested on: MDA-MB-468; assay: Growth inhibition of human MDA-MB-468 cells after 48 hrs by coulter counting analysis; type: functional; settings: MDA-MB-468, 48 h; procedure, shortened: as §1
[14] = Growth inhibition of human NCI-ADR-RES cells after 48 hrs by coulter counting analysis; type: functional; procedure, shortened: as §1
[15] = Growth inhibition of human OVCAR4 cells after 48 hrs by coulter counting analysis; type: functional; settings: OVCAR-4, 48 h; procedure, shortened: as §1
[16] = Growth inhibition of human UACC62 cells after 48 hrs by coulter counting analysis; type: functional; settings: UACC-62, 48 h
Procedure, shortened: (§4)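 NCI five-dose screen, 0.01-100 µM, from DMSO stocks diluted in buffer saline (final DMSO <1%). Cells grown in RPMI 1640 + 10% FBS, seeded at 6×10^4 cells/ml, in duplicate wells. Exposure 48 h at 37 °C, 5% CO2. Cells diluted 10-fold in saline and counted by Coulter counter. GI50 derived from log concentration–percent growth inhibition curves. Controls carried matching PBS/saline/DMSO.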

[17] = tested on: IGROV-1; assay: Growth inhibition of human IGROV1 cells after 48 hrs by coulter counting analysis; type: functional; settings: IGROV-1, 48 h; procedure, shortened: as §3
[18] = Growth inhibition of human OVCAR5 cells after 48 hrs by coulter counting analysis; type: functional; settings: OVCAR-5, 48 h; procedure, shortened: as §1
[19] = Growth inhibition of human OVCAR8 cells at 10 uM after 48 hrs by sulforhodamine B assay relative to control; type: functional; settings: OVCAR-8, 48 h, read-out: GI
Procedure, shortened: (§5)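 NCI-60 primary screen at a single 10 µM dose. Continuous 48 h exposure, with growth or viability estimated by sulforhodamine B protein staining. Reported as percent growth inhibition of treated cells relative to untreated growth.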

[20] = tested on: 786-0; assay: Growth inhibition of human 786-0 cells after 48 hrs by coulter counting analysis; type: functional; settings: 786-0, 48 h; procedure, shortened: as §3
[21] = tested on: TK-10; assay: Growth inhibition of human TK10 cells after 48 hrs by coulter counting analysis; type: functional; settings: TK-10, 48 h; procedure, shortened: as §4
[22] = Growth inhibition of human OVCAR8 cells after 48 hrs by coulter counting analysis; type: functional; settings: OVCAR-8, 48 h; procedure, shortened: as §1
[23] = tested on: K562; assay: Growth inhibition of human K562 cells after 48 hrs by coulter counting analysis; type: functional; settings: K562, 48 h; procedure, shortened: as §3
[24] = tested on: NCI-H322M; assay: Growth inhibition of human NCI-H322M cells after 48 hrs by coulter counting analysis; type: functional; procedure, shortened: as §1
[25] = Growth inhibition of human HOP92 cells after 48 hrs by coulter counting analysis; type: functional; settings: HOP-92, 48 h; procedure, shortened: as §3
[26] = Growth inhibition of human UO31 cells at 10 uM after 48 hrs by sulforhodamine B assay relative to control; type: functional; settings: UO-31, 48 h, read-out: GI
Procedure, shortened: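 NCI-60 primary single-dose screen at 10 µM with continuous 48 h exposure. Cell viability/growth read by sulforhodamine B protein staining. Reported as percent growth inhibition relative to untreated cells.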

[27] = Growth inhibition of human UO31 cells after 48 hrs by coulter counting analysis; type: functional; settings: UO-31, 48 h; procedure, shortened: as §4
[28] = tested on: DU-145; assay: Growth inhibition of human DU145 cells at 10 uM after 48 hrs by sulforhodamine B assay relative to control; type: functional; settings: DU-145, 48 h, read-out: GI; procedure, shortened: as §2
[29] = tested on: M14; assay: Growth inhibition of human M14 cells after 48 hrs by coulter counting analysis; type: functional; settings: M14, 48 h; procedure, shortened: as §3
[30] = tested on: HCT-116; assay: Growth inhibition of human HCT116 cells at 10 uM after 48 hrs by sulforhodamine B assay relative to control; type: functional; settings: HCT-116, 48 h, read-out: GI; procedure, shortened: as §2
[31] = Growth inhibition of human Hs 578T cells after 48 hrs by coulter counting analysis; type: functional; procedure, shortened: as §3
[32] = Growth inhibition of human BT549 cells after 48 hrs by coulter counting analysis; type: functional; settings: BT-549, 48 h; procedure, shortened: as §3
[33] = tested on: NCI-H460; assay: Growth inhibition of human NCI-H460 cells at 10 uM after 48 hrs by sulforhodamine B assay relative to control; type: functional; settings: NCI-H460, 48 h, read-out: GI; procedure, shortened: as §5

Structure (SMILES)	GI50 [1]	inhibition [2]	inhibition of growth at 10 µM [3]	GI50 [4]	GI50 [5]	GI50 [6]	GI50 [8]	GI50 [9]	GI50 [10]	GI50 [11]	GI50 [13]	GI50 [14]	GI50 [15]	GI50 [16]	GI50 [17]	GI50 [18]	GI50 [20]	GI50 [21]	GI50 [22]	GI50 [24]	other results
COc1c2occc2c(OC)c2c(=O)c(CN3CCOCC3)c(/C=C/c3ccc(N(C)C)cc3)oc12	1.81 µM	12%	95%	1.39 µM	2.72 µM	2.22 µM	1.88 µM	1.73 µM	1.67 µM	2.83 µM	1.76 µM	2.63 µM	2.47 µM	1.86 µM	1.79 µM	2.59 µM	1.93 µM	2.46 µM	5.15 µM	1.65 µM	LC50 [4]: 5.75 µM; GI50 [7]: 1.17 µM; GI50 [12]: 1.58 µM; LC50 [16]: 7.61 µM; inhibition of growth at 10 µM [19]: 80%; GI50 [23]: 1.85 µM; GI50 [25]: 0.24 µM; inhibition of growth at 10 µM [26]: 63%; GI50 [27]: 1.43 µM; inhibition of growth at 10 µM [28]: 93%; GI50 [29]: 2.34 µM; inhibition of growth at 10 µM [30]: 82%
COc1c2occc2c(OC)c2c(=O)c(CN3CCOCC3)c(/C=C/c3ccc(Cl)cc3)oc12	2.36 µM	6%	81%	2.41 µM	3.56 µM	2.92 µM	2.1 µM	2.1 µM	2.63 µM	2.85 µM	2.12 µM	3.12 µM	2.75 µM	1.9 µM	1.94 µM	2.76 µM	3.09 µM	5.32 µM	2.78 µM	2.54 µM	GI50 [31]: 1.9 µM; GI50 [7]: 1.78 µM; GI50 [32]: 2.38 µM; GI50 [12]: 2.84 µM; inhibition of growth at 10 µM [33]: 88%; inhibition of growth at 10 µM [19]: 60%; GI50 [23]: 3.28 µM; GI50 [25]: 1.28 µM; inhibition of growth at 10 µM [26]: 61%; GI50 [29]: 2.76 µM
COc1ccccc1/C=C/C(=O)c1c(O)cc2occc2c1OC	14.9 µM	0%	63%	7.49 µM	21.3 µM	33.1 µM	9.56 µM	> 100 µM	23.5 µM	> 100 µM	10.3 µM	29.6 µM	> 100 µM	23.7 µM	26 µM	> 100 µM	35.3 µM	21.9 µM	53.8 µM	> 100 µM	GI50 [31]: 38.2 µM; GI50 [7]: 9.72 µM; GI50 [32]: 28.2 µM; inhibition of growth at 10 µM [33]: 61%; GI50 [25]: 2.98 µM; GI50 [27]: > 100 µM; inhibition of growth at 10 µM [28]: 78%; GI50 [29]: > 100 µM; inhibition of growth at 10 µM [30]: 66%
COc1c(C(=O)/C=C/c2ccccc2)c(O)cc2occc12	3.56 µM	13%	65%	2.42 µM	14.1 µM	4.38 µM	3.52 µM	3.71 µM	3.81 µM	8.62 µM	6.77 µM	2.42 µM	5.4 µM	4.15 µM	3.51 µM	5.67 µM	16.2 µM	11.2 µM	3.63 µM	13.6 µM	GI50 [31]: 2.76 µM; GI50 [32]: 7.72 µM; GI50 [12]: 3.36 µM; GI50 [23]: 4.43 µM; GI50 [25]: 1.64 µM; inhibition of growth at 10 µM [26]: 60%; GI50 [27]: 3.14 µM; inhibition of growth at 10 µM [28]: 75%; GI50 [29]: 8.89 µM; inhibition of growth at 10 µM [30]: 68%
